ChEMBL document CHEMBL5724801, “EUbOPEN Chemogenomics Library - Multiplex” (2024)
Several values for one entry are separate records, joined by “and”; a condition that tells them apart may be missing. Identical values can stand only once.

Test system: U2OS
Assay: Multiplex assay against U2OS
Format: toxicity, cell-based
Conditions: human
Procedure, shortened: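 Four dyes were applied at seeding to live cells: Hoechst33342, BioTracker Green Microtubule Cytoskeleton Dye, MitoTracker Red and Annexin V Alexa Fluor 680. Imaging after compound addition used a CQ1 microscope at 37°C and 5% CO2. CellPathfinder machine-learning gating then sorted cells into Hoechst high-intensity objects or normal cells, normal cells into healthy, pyknosed or fragmented nuclei, and pyknosed cells into mitotic or apoptotic, with tubulin, mitochondrial-mass and membrane-permeability phenotypes given as per cents of healthy-nucleus cells.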

[1] = 12 h, 1 µM, compound concentration 1 uM
[2] = 12 h, 10 µM, compound concentration 10 uM
[3] = 24 h, 1 µM, compound concentration 1 uM
[4] = 24 h, 10 µM, compound concentration 10 uM
[5] = 48 h, 1 µM, compound concentration 1 uM
[6] = 48 h, 10 µM, compound concentration 10 uM

CC(C)(O)c1cnc(N2C[C@@]3(CCC[C@](C)(Cn4cnc5ccc(C#N)cc54)C3)OC2=O)cn1 [GSK2798745]
Population Apoptotic (%) [1]: 63.64% and 30.77%
Population Fragmented Nuclei (%) [1]: 3.45% and 3.94%
Population Healthy Nuclei (%) [1]: 87.8% and 85.83%
Population Hoechst High Intensity Objects (%) [1]: 0%
Population Membrane Permeable-Phenotype (%) [1]: 0.6% and 4.59%
Population Mitochondria Different-Phenotype (%) [1]: 0.3% and 10.09%
Population Mitotic Cells (%) [1]: 36.36% and 69.23%
Population Normal (%) [1]: 100%
Population Pyknosed Nuclei (%) [1]: 8.75% and 10.24%
Population Tubulin-Different-Phenotype (%) [1]: 1.51% and 0%
Total Cell Count [1]: 377 and 127
Population Apoptotic (%) [2]: 39.02% and 48.39%
Population Fragmented Nuclei (%) [2]: 1.62% and 2.98%
Population Healthy Nuclei (%) [2]: 87.33% and 78.57%
Population Hoechst High Intensity Objects (%) [2]: 0%
Population Membrane Permeable-Phenotype (%) [2]: 2.16% and 6.06%
Population Mitotic Cells (%) [2]: 60.98% and 51.61%
Population Normal (%) [2]: 100%
Population Pyknosed Nuclei (%) [2]: 11.05% and 18.45%
Population Tubulin-Different-Phenotype (%) [2]: 3.7% and 1.52%
Total Cell Count [2]: 371 and 168
Population Apoptotic (%) [3]: 40.48% and 23.53%
Population Fragmented Nuclei (%) [3]: 1.65% and 5.56%
Population Healthy Nuclei (%) [3]: 89.67% and 83.95%
Population Hoechst High Intensity Objects (%) [3]: 0%
Population Membrane Permeable-Phenotype (%) [3]: 0.23% and 2.94%
Population Mitochondria Different-Phenotype (%) [3]: 0.23% and 2.94%
Population Mitotic Cells (%) [3]: 59.52% and 76.47%
Population Normal (%) [3]: 100%
Population Pyknosed Nuclei (%) [3]: 8.68% and 10.49%
Population Tubulin-Different-Phenotype (%) [3]: 0.69% and 0%
Total Cell Count [3]: 484 and 162
Population Apoptotic (%) [4]: 44% and 37.5%
Population Fragmented Nuclei (%) [4]: 1.39% and 4.31%
Population Healthy Nuclei (%) [4]: 88.71% and 84.21%
Population Hoechst High Intensity Objects (%) [4]: 0.2% and 0%
Population Membrane Permeable-Phenotype (%) [4]: 1.34% and 6.25%
Population Mitochondria Different-Phenotype (%) [4]: 0.67% and 8.52%
Population Mitotic Cells (%) [4]: 56% and 62.5%
Population Normal (%) [4]: 99.8% and 100%
Population Pyknosed Nuclei (%) [4]: 9.9% and 11.48%
Population Tubulin-Different-Phenotype (%) [4]: 3.12% and 1.7%
Total Cell Count [4]: 506 and 209
Population Apoptotic (%) [5]: 34.95% and 33.33%
Population Fragmented Nuclei (%) [5]: 3.43% and 2.22%
Population Healthy Nuclei (%) [5]: 85.16% and 84.44%
Population Hoechst High Intensity Objects (%) [5]: 0%
Population Membrane Permeable-Phenotype (%) [5]: 1.17% and 3.07%
Population Mitochondria Different-Phenotype (%) [5]: 0.13% and 4.82%
Population Mitotic Cells (%) [5]: 65.05% and 66.67%
Population Normal (%) [5]: 100%
Population Pyknosed Nuclei (%) [5]: 11.41% and 13.33%
Population Tubulin-Different-Phenotype (%) [5]: 0.52% and 1.32%
Population Apoptotic (%) [6]: 52.17% and 44.9%
Population Fragmented Nuclei (%) [6]: 2.1% and 0.91%
Population Healthy Nuclei (%) [6]: 87.73% and 84.29%
Population Hoechst High Intensity Objects (%) [6]: 0%
Population Membrane Permeable-Phenotype (%) [6]: 1.26% and 1.79%
Population Mitochondria Different-Phenotype (%) [6]: 0.5% and 9.68%
Population Mitotic Cells (%) [6]: 47.83% and 55.1%
Population Normal (%) [6]: 100%
Population Pyknosed Nuclei (%) [6]: 10.17% and 14.8%
Population Tubulin-Different-Phenotype (%) [6]: 3.65% and 0.36%
Total Cell Count [6]: 905 and 331

COCCNc1cc(NC(=O)N2CCCc3cc(CN4CCN(C)CC4=O)c(C=O)nc32)ncc1C#N [FGF401]
Population Apoptotic (%) [1]: 50% and 42.86%
Population Fragmented Nuclei (%) [1]: 2.96% and 1.3%
Population Healthy Nuclei (%) [1]: 87.87% and 85.06%
Population Hoechst High Intensity Objects (%) [1]: 0%
Population Membrane Permeable-Phenotype (%) [1]: 2.15% and 0%
Population Mitochondria Different-Phenotype (%) [1]: 0% and 2.29%
Population Mitotic Cells (%) [1]: 50% and 57.14%
Population Normal (%) [1]: 100%
Population Pyknosed Nuclei (%) [1]: 9.16% and 13.64%
Population Tubulin-Different-Phenotype (%) [1]: 2.15% and 0.76%
Total Cell Count [1]: 371 and 154
Population Apoptotic (%) [2]: 37.5% and 26.32%
Population Fragmented Nuclei (%) [2]: 0.72% and 5.88%
Population Healthy Nuclei (%) [2]: 91.65% and 82.94%
Population Hoechst High Intensity Objects (%) [2]: 0.24% and 0%
Population Membrane Permeable-Phenotype (%) [2]: 1.3% and 4.26%
Population Mitochondria Different-Phenotype (%) [2]: 0% and 3.55%
Population Mitotic Cells (%) [2]: 62.5% and 73.68%
Population Normal (%) [2]: 99.76% and 100%
Population Pyknosed Nuclei (%) [2]: 7.64% and 11.18%
Population Tubulin-Different-Phenotype (%) [2]: 0.52% and 0%
Total Cell Count [2]: 420 and 170
Population Apoptotic (%) [3]: 48.94% and 42.31%
Population Fragmented Nuclei (%) [3]: 1.93% and 2.97%
Population Healthy Nuclei (%) [3]: 88.97% and 84.16%
Population Hoechst High Intensity Objects (%) [3]: 0.19% and 0%
Population Membrane Permeable-Phenotype (%) [3]: 0.87% and 1.18%
Population Mitochondria Different-Phenotype (%) [3]: 0.87% and 4.71%
Population Mitotic Cells (%) [3]: 51.06% and 57.69%
Population Normal (%) [3]: 99.81% and 100%
Population Pyknosed Nuclei (%) [3]: 9.09% and 12.87%
Population Tubulin-Different-Phenotype (%) [3]: 0.87% and 0%
Total Cell Count [3]: 518 and 202
Population Apoptotic (%) [4]: 43.18% and 34.29%
Population Fragmented Nuclei (%) [4]: 1.85% and 3.54%
Population Healthy Nuclei (%) [4]: 90.04% and 80.97%
Population Hoechst High Intensity Objects (%) [4]: 0%
Population Membrane Permeable-Phenotype (%) [4]: 1.23% and 2.19%
Population Mitochondria Different-Phenotype (%) [4]: 0% and 3.28%
Population Mitotic Cells (%) [4]: 56.82% and 65.71%
Population Normal (%) [4]: 100%
Population Pyknosed Nuclei (%) [4]: 8.12% and 15.49%
Population Tubulin-Different-Phenotype (%) [4]: 0.61% and 1.09%
Total Cell Count [4]: 542 and 226
Population Apoptotic (%) [5]: 45.12% and 50%
Population Fragmented Nuclei (%) [5]: 4.25% and 1.54%
Population Healthy Nuclei (%) [5]: 87.05% and 87.38%
Population Hoechst High Intensity Objects (%) [5]: 0%
Population Membrane Permeable-Phenotype (%) [5]: 0.73% and 3.17%
Population Mitochondria Different-Phenotype (%) [5]: 0.49% and 4.23%
Population Mitotic Cells (%) [5]: 54.88% and 50%
Population Normal (%) [5]: 100%
Population Pyknosed Nuclei (%) [5]: 8.7% and 11.08%
Population Tubulin-Different-Phenotype (%) [5]: 0.73% and 0.7%
Total Cell Count [5]: 942 and 325
Population Apoptotic (%) [6]: 39.42% and 53.49%
Population Fragmented Nuclei (%) [6]: 2% and 2.76%
Population Healthy Nuclei (%) [6]: 87.6% and 86.43%
Population Hoechst High Intensity Objects (%) [6]: 0% and 0.25%
Population Membrane Permeable-Phenotype (%) [6]: 1.14% and 2.62%
Population Mitochondria Different-Phenotype (%) [6]: 0.11% and 1.45%
Population Mitotic Cells (%) [6]: 60.58% and 46.51%
Population Normal (%) [6]: 100% and 99.75%
Population Pyknosed Nuclei (%) [6]: 10.4% and 10.8%
Population Tubulin-Different-Phenotype (%) [6]: 0.91% and 1.16%
Total Cell Count [6]: 1000 and 399
